NR2E3 ag-1: inhibitors of NR2E3-RetCOR corepressor binding, primary screen, NR2E3 agonist project, biochemical, TR-FRET, GST-NR2E3, biotin-RetCOR. 1536-well. inhibition of corepressor binding, % at 4.78 µM. 320,000 tested, 0.12% active. AID 2300, 2010;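 active = percent inhibition above the cutoff of mean plus 3 SD of all tested compounds, set per screening campaign, cut at about 20% in these data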
Target sequence (Q9Y5X4 whole entry, looked up): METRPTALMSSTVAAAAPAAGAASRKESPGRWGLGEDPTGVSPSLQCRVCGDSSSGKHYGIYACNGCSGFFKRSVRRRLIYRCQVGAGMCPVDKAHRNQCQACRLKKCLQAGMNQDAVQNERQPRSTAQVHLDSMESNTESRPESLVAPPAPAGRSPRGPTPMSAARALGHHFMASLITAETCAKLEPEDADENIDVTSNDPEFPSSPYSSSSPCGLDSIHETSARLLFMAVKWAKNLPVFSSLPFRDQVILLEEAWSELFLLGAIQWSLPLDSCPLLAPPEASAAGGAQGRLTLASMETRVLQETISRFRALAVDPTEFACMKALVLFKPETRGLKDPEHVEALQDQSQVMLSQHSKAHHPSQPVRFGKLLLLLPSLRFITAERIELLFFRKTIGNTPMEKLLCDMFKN
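System: GST-tagged NR2E3 plus biotinylated RetCOR corepressor; Amount: 1.35 nM GST-tagged NR2E3 final; Dosing: single nominal compound dose of 4.8 µM; Schedule: 5 h incubation at 4 °C; Technique: TR-FRET with europium anti-GST and streptavidin-D2, 340 nm excitation; Controls: biotin wells as high control, 0.6% DMSO wells as low control.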
FGF22 binding: binders of human FGF22 protein, primary screen, FGF22 synaptogenesis inhibitor project, biophysical, thermal shift, single point | 340,000 tested, 1.5% active | AID 651658, 2012 | activity (Tm shift, normalised), % at 9.99 µM | Fibroblast growth factor 22 (Homo sapiens), Q9HCT0 | recombinant FGF22 thermal shift, SYPRO orange fluorescence; percent of sucrose octasulfate shift, DMSO zero;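 active = mean Tm shift, scaled 0 neutral to 100 positive control, at about 1.3% or above, every replicate too, limit read from the data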
Target sequence (Q9HCT0 whole entry, looked up): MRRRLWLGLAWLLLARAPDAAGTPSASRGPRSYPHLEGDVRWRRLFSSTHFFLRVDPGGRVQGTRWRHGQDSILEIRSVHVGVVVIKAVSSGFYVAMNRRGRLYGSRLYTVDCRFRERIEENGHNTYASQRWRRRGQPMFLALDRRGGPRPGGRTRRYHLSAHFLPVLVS
697 NFkB inh: inhibitors of PMA/ionomycin-induced NF-kB reporter, 697 cells, primary screen, B-cell NF-kB inhibitor project, cell-based, luminescence, uHTS. 330,000 tested, 0.33% active. inhibition, % at 4 µM. 697 B-cell NF-kB luciferase reporter, 16 h; in the data active = inhibition above about 35%
Jurkat NFkB inh: inhibitors of induced NF-kB luciferase reporter, primary screen, TCR NF-kB activation inhibitor project, cell-based, luminescence, uHTS; Jurkat, PMA/ionomycin-induced NF-kB luciferase reporter; inhibition, % at 4 µM; 330,000 tested, 0.53% active; AID 435003, 2010; in the data active = inhibition above about 50%
miR122 inh: miR-122 Renilla sensor signal increase in Huh7, primary screen, miR-122 inhibitor project, cell-based, single point, plate reader; AID 602342, 2012; 340,000 tested, 0.3% active; activation (reporter increase), % at 12.5 µM; Huh7 miR-122 Renilla luciferase sensor, 48 h; neutral wells = 0, positive control = 100;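 active = mean replicate activation score at least 90 and every replicate individually at or above 90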;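 note: higher luciferase means less miR-122 activity so hits act as miR-122 inhibitors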
NR2E3 ag-2: NR2E3 agonists in two-hybrid cells, primary screen, cell-based, luminescence, CHO-S, Gal4-NCOR/VP16-NR2E3; Photoreceptor-specific nuclear receptor (Homo sapiens), Q9Y5X4; luciferase; inhibition of corepressor binding, % at 3.98 µM; 360,000 tested, 0.35% active; AID 602229, 2012;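 active = inhibition above the mean of all tested compounds plus 3 SD, cut at about 70% in these data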;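 note: higher means lower luciferase signal from less NR2E3 corepressor binding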
A number is an active result; i = inactive; nt = not tested or not shown; ! = not confirmed by another sample. In the library only some 2.2% were active in any assay of this set; here they are far more common.

SMILES	NR2E3 ag-1	FGF22 binding	697 NFkB inh	Jurkat NFkB inh	miR122 inh	NR2E3 ag-2
CC(=O)c1ccc(N(CC(=O)NC2CCCC2)C(=O)c2csnn2)cc1	i	44	i	i	nt	i
CC(=O)Nc1cc2c(cc1Cl)Cc1cc(Cl)ccc1-2	nt	43	nt	nt	i	i
O=C(O)CCCCCn1c(SCc2cc(=O)n3cc(Cl)ccc3n2)nc2ccsc2c1=O	i	nt	i	i	i	i
COc1ccc(OC)c(S(=O)(=O)Nc2ccc3oc4c(c3c2)C(=O)CCC4)c1	i	nt	i	i	165.3	i
O=C(C[C@H]1C=C[C@H](NC(=O)Nc2cc(F)ccc2F)[C@H](CO)O1)NCc1ccncn1	nt	i	nt	nt	nt	nt
COc1cccc(NC(=O)Nc2ccc3c(c2)C(=O)N(C)[C@@H]2CC[C@H](CC(=O)O)O[C@@H]2CO3)c1	nt	i	nt	nt	i	nt
Cc1ccc(S(=O)(=O)Nc2ccc3cn[nH]c3c2)cc1	i	i	i	i	i	i
O=C(CCl)N=c1sccn1Cc1cccc2ccccc12	nt	i	nt	nt	nt	i
CCC(C)c1ccccc1O (stereo not given)	i	i	i	i	i	i
C/C(CC(=O)Nc1ccc(C)c(Cl)c1)=N\NC(=O)c1ccncc1	nt	44	nt	nt	nt	i
O=C(N/N=C/c1ccc([N+](=O)[O-])o1)c1cc(-c2ccncc2)nc2ccccc12	i	nt	i	i	nt	i
N/C(=N\OC(=O)c1ccc(Cl)cc1)c1ccc(Cl)cc1	i	nt	i	i	i	i
Cc1ccc2cc(-c3noc(C(C)(C)C)n3)c(=O)[nH]c2c1	i	nt	i	i	206	i
CCOC(=O)CSc1nc(-c2ccccc2)nc2ccc(C)cc12	i	43	i	i	nt	i
COc1ccccc1CNC(=O)C[C@@H]1C[C@@H]2c3cc(NC(=O)c4cccnc4)ccc3O[C@@H]2[C@H](CO)O1	nt	i	nt	nt	i	nt
Cn1cnc(CCNC(=O)C[C@H]2CC[C@H]3[C@@H](COC[C@@H](O)CN3C(=O)C3CC3)O2)c1	nt	i	nt	nt	i	nt
COc1cc(CNCCc2c[nH]c3ccccc23)cc(Cl)c1OCC(N)=O	i	44	i	i	nt	i
CCN(CC)C(=O)COc1ccc2oc(-c3ccco3)cc(=O)c2c1	i	44	i	i	nt	i
Cc1ccc(-c2ccc3c(c2)O[C@H](CN(C)Cc2cccc(C(=O)O)c2)[C@H](C)CN([C@@H](C)CO)S3(=O)=O)cc1	nt	i	nt	nt	i	nt
CC1CCC(NC(=O)CN(C)S(=O)(=O)c2cnc[nH]2)CC1 (stereo not given)	i	i	i	i	nt	i
C[C@H](CO)N1C[C@H](C)[C@@H](CN(C)S(=O)(=O)c2cn(C)cn2)Oc2ccc(NC(=O)Cn3cnnn3)cc2C1=O	nt	44!	i	i	i	i
COc1cc(OC)cc(C(=O)NCC(=O)OCC(=O)N2c3ccccc3NC(=O)C2(C)C)c1	i	44	i	i	nt	i
CCC(=O)N1[C@@H](CO)[C@H](c2ccc(-c3ccccc3OC)cc2)C12CN(C(C)=O)C2	nt	i	nt	nt	nt	nt
O=C(C[C@H]1CC[C@H]2[C@@H](COC[C@H](O)CN2C(=O)c2cnccn2)O1)NCc1ccc(F)cc1	nt	i	nt	nt	i	nt
CCCCNC(=O)COCc1cc(-c2ccc3c(c2)OCO3)on1	i	i	i	i	nt	i
SMILES	NR2E3 ag-1	FGF22 binding	697 NFkB inh	Jurkat NFkB inh	miR122 inh	NR2E3 ag-2
C[C@@H]1CN([C@@H](C)CO)C(=O)c2cccc(NC(=O)C3CC3)c2O[C@H]1CN(C)C(=O)Nc1ccc2c(c1)OCO2	nt	i	nt	nt	i	nt
Cc1cccc(NC(=O)COc2ccc3c(c2)CCC3)n1	nt	i	i	i	i	i
CC(C)(C)c1ccc(C(=O)N/C(N)=N/c2nc3ccccc3o2)cc1	i	nt	i	i	i	i
COc1ccc(CCNC(=O)CCCNC(=O)Cn2cnc3sc(C)c(C)c3c2=O)cc1OC	i	44	i	i	i	i
Cc1ccc(C(=O)Nc2ncc(Cc3ccc(F)cc3)s2)o1	i	nt	i	i	i	i
Cc1cc(C)cc(NC(=O)CSc2nnc(Cn3c(=O)sc4ccccc43)n2C)c1	i	43.3	i	i	nt	i
CC(=O)N(C)C[C@H]1Oc2ncc(C#CC(C)(C)O)cc2C(=O)N([C@H](C)CO)C[C@H]1C	nt	i	nt	nt	i	nt
CC(=O)OC1c2ccccc2C(=O)N1c1ccccc1C (stereo not given)	i	i	i	i	i	i
CN1c2ccc(C#Cc3cccnc3)cc2[C@H]2[C@H](CCN2C(=O)C2CCOCC2)[C@@H]1CO	nt	i	nt	nt	i	nt
COc1ccc(OC)c(S(=O)(=O)N/N=C\c2ccc3c(c2)OCO3)c1	i	i	i	i	104.9	i
Cc1ccc(S(=O)(=O)N2CCN(C(=O)c3ccccn3)CC2)cc1	i	43	i	i	nt	i
O=[N+]([O-])c1cc(Cl)ccc1N1CCCC1	i	44	i	i	i	i
CO[C@H]1CN(C)C(=O)c2cc(NC(C)=O)ccc2OC[C@@H](C)N(C(=O)C2CCOCC2)C[C@H]1C	nt	i	nt	nt	nt	nt
O=C(C1CCN(Cc2cn[nH]c2-c2ccc(F)cc2F)CC1)N1CCOCC1	i	44.1	i	i	nt	i
O=S(=O)(c1ccccc1)N1CC2(C1)[C@H](c1ccccc1)[C@H](CO)N2CC1CCCC1	nt	i	nt	nt	nt	nt
CC(=O)OC[C@]1(OC(C)=O)C[C@@]23CC[C@H]4[C@@](C)(CCC[C@@]4(C)C(=O)O)[C@@H]2CC[C@@H]1C3	i	i	i	i	i	i
C[C@H](O)C#Cc1cnc2c(c1)C(=O)N([C@@H](C)CO)C[C@H](C)[C@@H](CN(C)Cc1cncnc1)O2	nt	i	nt	nt	i	nt
COc1cccc(Cn2cnc(-c3ccccc3OC)c2C2CC2)c1	nt	43	nt	nt	nt	i
CCC(=O)N1[C@H](CO)[C@@H](c2ccc(C3=CCCC3)cc2)[C@@H]1CNC(=O)CN(C)C	nt	nt	nt	nt	i	nt
O=C(CN1C(=O)/C(=C/c2cccc(Br)c2)SC1=S)Nc1cccnc1	i	44	i	i	nt	i
CN(C)Cc1c(-c2ccc(Cl)cc2)nc2ccc(Cl)cn12	i	43.3	i	i	nt	i
COc1cc(S(=O)(=O)NC2CCCC2)c(OC)cc1Cl	i	nt	i	i	293	i
C[C@H]1CN([C@@H](C)CO)C(=O)Cc2cc(N(C)C)ccc2O[C@@H]1CN(C)Cc1ccc(C(F)(F)F)cc1	nt	nt	nt	nt	i	nt
Cc1csc(NC(=O)CSc2nnc(-c3ccc(Cl)cc3)n2N)n1	i	nt	i	i	i	i

Assay outcomes deposited in PubChem BioAssay by several laboratories.
